≈ marks a conversion by molar mass, not a printed value. Where “and” joins values, the source holds several entries; their conditions need not be identical. Identical values can stand only once.
Assays:
MRSA ATCC 33591 [1] = assay: In vitro resistance development, serial passage study; assay type: cell-based, Staphylococcus aureus; settings: cation-adjusted MHB, ratio of MIC after passage to MIC before first passage
[2] = system: murine red blood cells (RBCs); assay: Hemolytic activity; assay type: cell-based; settings: 1 h
Procedure, shortened: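 Fresh murine RBCs washed twice in 35 mM PBS (150 mM NaCl, pH 7.4) and suspended at 4% (v/v). Mixed 1:1 with 2-fold serial dilutions of test compound in PBS and held 1 h at 37 °C. After centrifugation, supernatant diluted in PBS and hemoglobin read at 414 nm. Lysis % scaled between PBS and 0.1% Triton X-100 (100%). Duplicate wells, two days.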

MSSA ATCC 29213 [3] = assay: MIC, broth microdilution; assay type: cell-based, Staphylococcus aureus
Procedure, shortened: (§1)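 Broth microdilution: mid-log cells washed, suspended in cation-adjusted MHB or TSB (0.25% glucose, 0.5% NaCl), and adjusted to 10^8 CFU/mL (OD600 0.5). Added to 2-fold serial dilutions of test compound in 0.2% BSA/0.01% acetic acid, final about 2–5 × 10^5 CFU/mL in polypropylene wells. Incubated 16–18 h at 37 °C, 180 rpm; A600 read. MIC = lowest concentration fully inhibiting growth. Duplicates on at least two days.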

MRSA ATCC 33591 [4] = assay: MIC, broth microdilution; assay type: cell-based, Staphylococcus aureus
Procedure, shortened: as §1

S. aureus cells = assay: MIC of palmitic acid, preliminary studies; assay type: cell-based; settings: Staphylococcus aureus
[5] = system: MSSA ATCC 29213 and MRSA ATCC 33591; assay: Killing kinetics of stationary phase cells in TSB medium, both strains pooled; assay type: cell-based, Staphylococcus aureus; settings: 10 × MIC, 10^7 CFU/mL
Procedure, shortened: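 Adjusted to 10^7 CFU/mL (OD600 0.05) in the same medium and incubated at 37 °C with test compound at 30, 40 or 50 μM; vancomycin included as comparator. Aliquots taken at 15 and 30 min, 1, 2, 3 and 24 h, serially diluted and drop-plated; colonies counted after 16–18 h. Three independent runs.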

S. aureus biofilm = assay: Inhibition of biofilm formation, both strains pooled; assay type: cell-based, Staphylococcus aureus; settings: identical conditions, 24 h, TSB, MSSA and MRSA
Procedure, shortened: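 Overnight S. aureus diluted to 10^5 CFU/mL in TSB (0.25% glucose, 0.5% NaCl). Biofilms grown 24 h at 37 °C in polystyrene wells with 20 μM test compound. Biomass by crystal violet after two PBS washes, read at 570 nm. Metabolic activity by resazurin: plate sonicated 5 min at 40 kHz, 30 min dark at room temperature, ex 550/em 590 nm. Viable cells by scraping into PBS, sonicating, plating and counting after 16–18 h at 37 °C.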

MSSA ATCC 29213 [6] = assay: Killing of stationary phase cells in PBS, colony count; assay type: cell-based, Staphylococcus aureus; settings: 2 h, 10^5 CFU/mL stationary phase cells
Procedure, shortened: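 Stationary-phase cells washed once and resuspended in 10 mM PBS (150 mM NaCl, pH 7.4). Adjusted to about 10^8 CFU/mL (OD600 0.5), then diluted 10-fold serially to 10^5 CFU/mL. Exposed to test compound for 2 h at 37 °C, 180 rpm; aliquots diluted, plated and counted after overnight incubation at 37 °C. Bactericidal defined as >3 log reduction versus untreated control.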

[7] = system: 3T3 murine fibroblast cells; assay: Cytotoxicity, MTT assay; assay type: cell-based; settings: 2% Triton X-100, positive control
Procedure, shortened: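 3T3 murine fibroblasts seeded at 0.2 × 10^5 cells/well in DMEM with 10% FBS for 24 h to about 75% confluence. Exposed to 20 or 50 μM test compound in serum-free DMEM for 2 h at 37 °C, 5% CO2. Washed, then 0.1 mg/mL MTT for 2 h in the dark; formazan dissolved in DMSO and read at 570 nm. Survival % = OD570 sample/untreated × 100. Two independent runs in duplicate.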

[8] = system: stationary phase S. aureus cells; assay: SEM and TEM of stationary phase cells; assay type: cell-based, Staphylococcus aureus; settings: 20 μg/mL, positive control
[9] = Staphylococcus aureus, ATCC29213|MSSA
[10] = tryptic soy broth (0.25% glucose, 0.5% NaCl)
[11] = Staphylococcus aureus, ATCC33591|MRSA

`O=C(O)c1cn(C2CC2)c2cc(N3CCNCC3)c(F)cc2c1=O` [ciprofloxacin] was tested, and the “increase in MIC after 18 serial passages at sub-MIC concentrations” value (MRSA ATCC 33591 [1]) was 66 fold.

In the case of `CC[C@H](C)[C@H](NC(=O)CN)C(=O)NCC(=O)N[C@@H](C)C(=O)N[C@H](C(=O)N[C@@H](CC(C)C)C(=O)N[C@@H](CCCCN)C(=O)N[C@H](C(=O)N[C@@H](CC(C)C)C(=O)N[C@H](C(=O)N[C@H](C(=O)NCC(=O)N[C@@H](CC(C)C)C(=O)N1CCC[C@H]1C(=O)N[C@@H](C)C(=O)N[C@@H](CC(C)C)C(=O)N[C@H](C(=O)N[C@@H](CO)C(=O)N[C@@H](Cc1c[nH]c2ccccc12)C(=O)N[C@H](C(=O)N[C@@H](CCCCN)C(=O)N[C@@H](CCCNC(=N)N)C(=O)N[C@@H](CCCCN)C(=O)N[C@@H](CCCNC(=N)N)C(=O)N[C@@H](CCC(N)=O)C(=O)N[C@@H](CCC(N)=O)C(N)=O)[C@@H](C)CC)[C@@H](C)CC)[C@@H](C)O)[C@@H](C)O)C(C)C)C(C)C` [melittin], the “HC50 (concentration that causes lysis of 50% of the RBCs)” value [2] is reported as at most 3.9 µM.

`Cc1onc(-c2ccccc2)c1C(=O)N[C@@H]1C(=O)N2[C@@H]1SC(C)(C)[C@@H]2C(=O)O` [oxacillin] was tested, and the MIC (MSSA ATCC 29213 [3]; [9]) was < 0.8 µM and < 0.35 µg/mL, the MIC (MSSA ATCC 29213 [3]; [10]) was < 0.8 μM and < 0.35 μg/mL and the MIC (MRSA ATCC 33591 [4]; [11]) was 134 µM to 268 µM and 56.8 µg/mL to 114 µg/mL. For the same compound, the MIC (MRSA ATCC 33591 [4]; [10]) was 134.1–268.3 μM and 56.8–113.6 μg/mL.

For `CCCCCCCCCCCCCCCC(=O)O` [palmitic acid], the MIC (S. aureus cells) was over 50 µM.

With `CN[C@H](CC(C)C)C(=O)N[C@H]1C(=O)N[C@@H](CC(N)=O)C(=O)N[C@H]2C(=O)N[C@H]3C(=O)N[C@H](C(=O)N[C@H](C(=O)O)c4cc(O)cc(O)c4-c4cc3ccc4O)[C@H](O)c3ccc(c(Cl)c3)Oc3cc2cc(c3O[C@@H]2O[C@H](CO)[C@@H](O)[C@H](O)[C@H]2O[C@H]2C[C@](C)(N)[C@H](O)[C@H](C)O2)Oc2ccc(cc2Cl)[C@H]1O` [vancomycin] the “increase in MIC after 18 serial passages at sub-MIC concentrations” value (MRSA ATCC 33591 [1]) was 8 fold, the MIC (MSSA ATCC 29213 [3]; [9]) was 0.48 µM (≈ 0.696 µg/mL) and the MIC (MSSA ATCC 29213 [3]; [10]) was 0.48 µM (≈ 0.696 µg/mL). For the same compound, the MIC (MRSA ATCC 33591 [4]; [11]) was 0.48 to 0.96 µM (≈ 0.696 to 1.39 µg/mL), the MIC (MRSA ATCC 33591 [4]; [10]) was 0.48−0.96 μM and the “log reduction in the cell count” value ([5]; 24 h, range over MSSA and MRSA) was 3.4–4.4 log. For the same compound, the cell viability ([5]; up to 3 h) was “did not affect the cell viability”, the “log reduction in the viable cell count of the biofilm” value (S. aureus biofilm) was at least 4.8 log and the “reduction of biofilm biomass (crystal violet)” value (S. aureus biofilm) was at least 98.32 ± 0.95%. The “reduction of metabolic activity in the biofilm (resazurin)” value (S. aureus biofilm) was 100%.

For “Ac-H^6-F^7-R^8-W^9-G^10-K^11-P^12-V^13-NH2 [α-MSH(6-13)]”, the “log reduction in viable cell count” value (MSSA ATCC 29213 [6]; 20 μM) was about 2 log and the “log reduction in viable cell count” value (MSSA ATCC 29213 [6]; 50 μM) was about 2 log.

For Ac-K^11-P^12-V^13-NH2 [α-MSH(11-13)], the “log reduction in viable cell count” value (MSSA ATCC 29213 [6]; 150 μM) was 0.7 log.

For Triton X-100, the “reduction in survival of the cells relative to untreated growth control” value [7] was 52.8%.

With gramicidin D the “bacterial morphology and surface integrity in SEM and TEM” value [8] was “presence of cell debris, dents on the surface, and loss in shape of the cells”.
